Test results from ChEMBL document CHEMBL1154734, “Small-sized human immunodeficiency virus type-1 protease inhibitors containing allophenylnorstatine to explore the S2' pocket” (J Med Chem, 2009).
In brackets after ≈: the same amount, converted by molar mass.

Tests used:
[1] = system: Human immunodeficiency virus 1; experiment: Antiviral activity against indinavir-resistant HIV1 harboring L10R/M46I/L63P/V82T/I84V mutant protease infected in human MT4 cells assessed as inhibition of virus-induced cytopathic effect after 5 days by MTT assay; assay type: functional, organism-based; details: Human immunodeficiency virus 1, MT4, 120 h
Method in brief: (§1)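 MT-4 cells inoculated with HIV-1 wild-type pNL4-3 or indinavir-resistant IND-R, then given an equal volume of compound in 1% DMSO at several concentrations with 10% fetal bovine serum. Incubated 5 days at 37 °C in CO2, in triplicate. MTT read-out by optical density gave percent cytopathic-effect reduction; EC50 was fitted to a median-effect equation.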

[2] = biological target: Protease (Human immunodeficiency virus 1) (UniProt Q9YQ12); experiment: Inhibition of HIV1 recombinant protease at 1 nM after 3 hrs by fluorescence assay
Chain of Protease (Human immunodeficiency virus 1) (Q9YQ12 as listed by the source): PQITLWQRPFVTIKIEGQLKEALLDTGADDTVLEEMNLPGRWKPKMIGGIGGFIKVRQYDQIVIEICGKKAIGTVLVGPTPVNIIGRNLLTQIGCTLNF

[3] = system: Human immunodeficiency virus 1; experiment: Antiviral activity against HIV1 3B infected in human MT4 cells assessed as inhibition of virus-induced cytopathic effect after 5 days by MTT assay; assay type: functional, organism-based; details: Human immunodeficiency virus 1, 3B, MT4, 120 h
Method in brief: (§2)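 HIV-1 (IIIB or pNL4-3) inoculated into MT-4 cells. Cultures were treated with an equal volume of a 1% DMSO solution of compound at several concentrations plus 10% fetal bovine serum, then incubated 5 days at 37 °C in CO2, in triplicate. After MTT, optical density gave the percent cytopathic effect reduction. EC50 was fitted to a median-effect equation.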

[4] = system: Human immunodeficiency virus 1; experiment: Antiviral activity against HIV1 pNL4-3 infected in human MT4 cells assessed as inhibition of virus-induced cytopathic effect after 5 days by MTT assay; assay type: functional, organism-based; details: Human immunodeficiency virus 1, pNL4-3, MT4, 120 h; method in brief: as §2
[5] = system: Human immunodeficiency virus 1; experiment: Fold resistance, ratio of EC50 for indinavir-resistant HIV1 harboring L10R/M46I/L63P/V82T/I84V mutant protease infected in human MT4 cells to EC50 for HIV1 pNL4-3 infected in human MT4 cells; assay type: functional; method in brief: as §1
[6] = biological target: Protease (Human immunodeficiency virus 1) (UniProt Q9YQ12); experiment: Inhibition of HIV1 recombinant protease at 50 nM after 15 mins by fluorescence assay
Method in brief: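 Recombinant HIV-1 protease was assayed in MES–NaOH pH 5.5 with DTT, EDTA and NaCl, with inhibitor at 50 nM final (500 nM DMSO stock). The substrate was H-Lys-Ala-Arg-Val-Tyr-Phe(p-NO2)-Glu-Ala-Nle-NH2, and the reaction ran 15 min at 37 °C. It was stopped with 1 N HCl. The N-terminal fragment was quantified by RP-HPLC with fluorescence at ex 275/em 305 nm.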

[7] = system: Human immunodeficiency virus 1; experiment: Ratio of EC50 for HIV1 3B infected in human MT4 cells in presence of 50% human serum to EC50 for HIV1 3B infected in human MT4 cells in absence of human serum; assay type: functional
[8] = system: Human immunodeficiency virus 1; experiment: Antiviral activity against HIV1 3B infected in human MT4 cells assessed as inhibition of virus-induced cytopathic effect after 5 days by MTT assay in presence of 50% human serum; assay type: functional, organism-based; details: Human immunodeficiency virus 1, 3B, MT4, 120 h
Method in brief: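 MT-4 cells were infected with wild-type HIV-1 (IIIB or pNL4-3) in the presence of 50% human serum. Compound was added at several concentrations from a 1% DMSO solution, and cells were incubated 5 days at 37 °C in triplicate. Cytopathic effect reduction was read by MTT optical density, and EC50 was derived from a median-effect equation fit.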

[9] = Aqueous solubility in 0.1% TFA after 30 mins by RP-HPLC analysis; assay type: physicochemical; details: 0.1% TFA in water
[10] = system: Human immunodeficiency virus 1; experiment: Antiviral activity against HIV1 3B infected in human MT4 cells assessed as inhibition of virus-induced cytopathic effect after 5 days by MTT assay in absence of human serum; assay type: functional, organism-based; details: Human immunodeficiency virus 1, 3B, MT4, 120 h; method in brief: as §2

| Compound | EC50 [1] [µM] | inhibition [2] [%] | EC50 [3] [µM] | EC50 [4] [µM] | Ratio EC50 [5] | inhibition [6] [%] | Ratio EC50 [7] | EC50 [8] [µM] | solubility at 0.5 h [9] [mg/mL] | EC50 [10] [µM] |
| --- | --- | --- | --- | --- | --- | --- | --- | --- | --- | --- |
| Cc1c(O)cccc1C(=O)N[C@@H](Cc1ccccc1)[C@H](O)C(=O)N1CSC(C)(C)[C@H]1C(=O)NCc1c(F)cccc1Cl | 0.157 | 50 | 0.032 | 0.025 | 6.3 | 97 |  |  |  |  |
| Cc1c(O)cccc1C(=O)N[C@@H](Cc1ccccc1)[C@H](O)C(=O)N1CSC(C)(C)[C@H]1C(=O)NC/C=C\CO |  |  | 1.2 |  |  | 94 |  |  |  |  |
| C=CCNC(=O)[C@H]1N(C(=O)[C@@H](O)[C@H](Cc2ccccc2)NC(=O)COc2c(C)cc(N)cc2C)CSC1(C)C | 0.47 |  |  | 0.054 | 8.7 | 91 | 4.3 | 0.284 | 12.8 (≈ 23.1 mM) | 0.066 |
| Cc1c(O)cccc1C(=O)N[C@@H](Cc1ccccc1)[C@H](O)C(=O)N1CSC(C)(C)[C@H]1C(=O)NC1CCCCCC1 |  |  | 0.332 |  |  | 76 |  |  |  |  |
| Cc1c(O)cccc1C(=O)N[C@@H](Cc1ccccc1)[C@H](O)C(=O)N1CSC(C)(C)[C@H]1C(=O)NCc1c(Cl)cccc1Cl |  | 66 | 0.039 |  |  | 98 |  |  |  |  |
| Cc1c(O)cccc1C(=O)N[C@@H](Cc1ccccc1)[C@H](O)C(=O)N1CSC(C)(C)[C@H]1C(=O)N[C@@H]1c2ccccc2C[C@@H]1O |  |  | 0.55 |  |  | 66 |  |  |  |  |
| CNc1cc(C)c(OCC(=O)N[C@@H](Cc2ccccc2)[C@H](O)C(=O)N2CSC(C)(C)[C@H]2C(=O)NCc2ccccc2C)c(C)c1 |  |  |  |  |  | 85 | 2.9 | 0.56 | 2.99 (≈ 4.72 mM) | 0.191 |
| Cc1cc(N)cc(C)c1OCC(=O)N[C@@H](Cc1ccccc1)[C@H](O)C(=O)N1CSC(C)(C)[C@H]1C(=O)NC1CCCC1 | 3.01 |  |  | 0.62 | 4.9 | 90 | 5 | 1.9 | 7.48 (≈ 12.8 mM) | 0.373 |
| Cc1c(O)cccc1C(=O)N[C@@H](Cc1ccccc1)[C@H](O)C(=O)N1CSC(C)(C)[C@H]1C(=O)N[C@H]1c2ccccc2C[C@H]1O |  |  | 0.1 |  |  | 92 |  |  |  |  |
| Cc1cc(N)cc(C)c1OCC(=O)N[C@@H](Cc1ccccc1)[C@H](O)C(=O)N1CSC(C)(C)[C@H]1C(=O)NC/C=C\CO |  |  |  |  |  | 91 | 2.3 | 0.433 | 9.32 (≈ 15.9 mM) | 0.184 |
| Cc1c(O)cccc1C(=O)N[C@@H](Cc1ccccc1)[C@H](O)C(=O)N1CSC(C)(C)[C@H]1C(=O)NCc1c(F)cccc1F |  | 24 | 0.051 |  |  | 91 |  |  |  |  |
| CCNC(=O)[C@H]1N(C(=O)[C@@H](O)[C@H](Cc2ccccc2)NC(=O)c2cccc(O)c2C)CSC1(C)C |  |  | 0.182 |  |  | 64 |  |  |  |  |
| Cc1ccccc1CNC(=O)[C@H]1N(C(=O)[C@@H](O)[C@H](Cc2ccccc2)NC(=O)COc2c(C)cc(N(C)C)cc2C)CSC1(C)C |  |  |  |  |  | 85 | 5.1 | 3.9 | 3.83 (≈ 5.92 mM) | 0.758 |
| Cc1c(O)cccc1C(=O)N[C@@H](Cc1ccccc1)[C@H](O)C(=O)N1CSC(C)(C)[C@H]1C(=O)NC1CCCC1 | 2.2 |  | 0.125 | 0.29 | 7.6 | 94 |  |  |  |  |
| Cc1cccc(C)c1OCC(=O)N[C@@H](Cc1ccccc1)[C@H](O)C(=O)N1CSC(C)(C)[C@H]1C(=O)NC(C)(C)C |  |  |  |  |  | 91 |  | 4.5 |  | 1.29 |
| CCCNC(=O)[C@H]1N(C(=O)[C@@H](O)[C@H](Cc2ccccc2)NC(=O)c2cccc(O)c2C)CSC1(C)C |  |  | 0.091 |  |  | 88 |  |  |  |  |
| Cc1c(O)cccc1C(=O)N[C@@H](Cc1ccccc1)[C@H](O)C(=O)N1CSC(C)(C)[C@H]1C(=O)NC1CCC1 |  |  | 0.119 |  |  | 65 |  |  |  |  |
